Converted amounts (≈) assume the structure as drawn.
Assays:
[1] = Inhibitory activity against colchicine resistant parent primary liver carcinoma (PLC) cell line PLC/PRF/5; assay type: functional, Homo sapiens
Procedure, shortened: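 PLC/PRF/5 cells were precultured 24 h at 37 °C in 5% CO₂ in 96-well plates, then given colchicine at 0.5 μg/mL. Test compounds were added in dilutions of 10⁻²–10⁻⁶ μg/mL and incubated 72 h at 37 °C in 5% CO₂. Survival was read by MTT. IC50 is the μg/mL giving 50% growth inhibition of the colchicine-resistant cells.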

[2] = Inhibitory activity against the primary liver carcinoma (PLC) cell line PLC/PRF/5; assay type: functional, Homo sapiens

Row | Structure (SMILES) | IC50 [1] | IC50 [2]
1 | C[C@]12CCC3C(CC[C@@H]4C[C@@H](O)CC[C@]34C)C1=CC[C@@H]2C1=CC(=O)OC1 (stereo partly drawn) | 0.73 µg/mL (≈ 2.05 µM) | 0.36 µg/mL (≈ 1.01 µM)
2 | C[C@]12C=CC(=O)C=C1CCC1C2CC[C@]2(C)[C@@H](c3ccc(=O)oc3)C[C@H]3O[C@]132 (stereo partly drawn) | 10 µg/mL (≈ 26.4 µM) | 6.7 µg/mL (≈ 17.7 µM)
3 | C[C@]12C=CC(=O)C[C@H]1CCC1C2CC[C@]2(C)[C@@H](c3ccc(=O)oc3)C[C@H]3O[C@]132 (stereo partly drawn) | 7.8 µg/mL (≈ 20.5 µM) | 2.6 µg/mL (≈ 6.83 µM)
4 | CC(=O)O[C@H]1CC[C@@]2(C)[C@H](CC[C@@H]3[C@@H]2CC[C@]2(C)[C@@H](c4ccc(=O)oc4)C(=O)[C@H]4O[C@@]432)C1 | 7.6 µg/mL (≈ 17.3 µM) | 2.4 µg/mL (≈ 5.45 µM)
5 | CC(=O)O[C@H]1CC[C@@]2(C)[C@H](CC[C@@H]3[C@@H]2CC[C@]2(C)[C@@H](c4ccc(=O)oc4)[C@@H](OC(=O)CCC(=O)O)[C@H]4O[C@]342)C1 | > 50 µg/mL | 50 µg/mL (≈ 92.1 µM)
6 | C[C@]12CC[C@H]3[C@@H](CC[C@]4(O)C[C@@H](O)CC[C@]34C=O)[C@@]1(O)CC[C@@H]2c1ccc(=O)oc1 | 0.00053 µg/mL (≈ 0.00127 µM) | 0.00016 µg/mL (≈ 0.000384 µM)
7 | C[C@]12CC[C@H](O)C[C@H]1CC[C@@H]1[C@@H]2CC[C@]2(C)C(/C(=C/CO)CO)C[C@H]3O[C@]132 (stereo partly drawn) | > 50 µg/mL | > 50 µg/mL
8 | COC(=O)CCCCCCC(=O)O[C@H]1CC[C@@]2(C)[C@H](CC[C@@H]3[C@@H]2CC[C@]2(C)[C@@H](C4=CC(=O)OC4)CC[C@]32O)C1 | 0.98 µg/mL (≈ 1.8 µM) | 0.53 µg/mL (≈ 0.973 µM)
9 | CC(=O)O[C@H]1CC[C@@]2(C)[C@H](CC[C@@H]3[C@@H]2CC[C@]2(C)[C@@H](c4ccc(=O)oc4)C[C@H](O)[C@]32O)C1 | 5.6 µg/mL (≈ 12.6 µM) | 0.71 µg/mL (≈ 1.6 µM)
10 | COC(=O)C/C=C/C1=CO[C@]23CCC1[C@@]2(C)C[C@@H](OC(C)=O)[C@H]1[C@H]3CC[C@@H]2C[C@@H](OC(C)=O)CC[C@@]21C | 20 µg/mL (≈ 38.9 µM) | 9.7 µg/mL (≈ 18.8 µM)
11 | C[C@]12CC[C@H](OC(=O)CCC(=O)O)C[C@H]1CC[C@@H]1[C@@H]2CC[C@]2(C)[C@@H](c3ccc(=O)oc3)CC[C@]12O | 0.51 µg/mL (≈ 1.05 µM) | 0.066 µg/mL (≈ 0.136 µM)
12 | CC(=O)O[C@H]1[C@H]2O[C@]23[C@@H]2CC[C@@H]4C[C@@H](OC(=O)CCC(=O)O)CC[C@]4(C)[C@H]2CC[C@]3(C)[C@H]1c1ccc(=O)oc1 | 0.96 µg/mL (≈ 1.77 µM) | 0.85 µg/mL (≈ 1.57 µM)
13 | C[C@]12CC[C@H](O)C[C@H]1CC[C@@H]1[C@@H]2CC[C@]2(C)C3CC[C@]12OC=C3/C=C/CC(=O)O | > 50 µg/mL | 10 µg/mL (≈ 25 µM)
14 | CC(=O)O[C@H]1[C@H]2O[C@]23[C@@H]2CC[C@@H]4C[C@@H](OC(=O)CCCCCCC(=O)O)CC[C@]4(C)[C@H]2CC[C@]3(C)[C@H]1c1ccc(=O)oc1 | 0.06 µg/mL (≈ 0.1 µM) | 0.01 µg/mL (≈ 0.0167 µM)
15 | CC(=O)O[C@H]1CC[C@@]2(C)[C@H](CC[C@@H]3[C@@H]2[C@H](O)C(=O)[C@]2(C)[C@@H](c4ccc(=O)oc4)CC[C@]32O)C1 | 6.8 µg/mL (≈ 14.8 µM) | 0.87 µg/mL (≈ 1.9 µM)
16 | CC(=O)CC1CC2C(O1)[C@H]1O[C@]13[C@@H]1CC[C@@H]4C[C@@H](O)CC[C@]4(C)[C@H]1CC[C@]23C (stereo partly drawn) | > 50 µg/mL | 9.5 µg/mL (≈ 24.5 µM)
17 | C[C@]12CC[C@@H](O)C[C@H]1CC[C@@H]1[C@@H]2CC[C@]2(C)[C@@H](c3ccc(=O)oc3)C[C@H]3O[C@]132 | 43 µg/mL (≈ 112 µM) | 8.3 µg/mL (≈ 21.6 µM)
18 | CC(=O)O[C@H]1[C@H]2O[C@]23[C@@H]2CC[C@@H]4C[C@@H](OC(=O)c5cc([N+](=O)[O-])cc([N+](=O)[O-])c5)CC[C@]4(C)[C@H]2CC[C@]3(C)[C@H]1c1ccc(=O)oc1 | 9.6 µg/mL (≈ 15.1 µM) | 0.78 µg/mL (≈ 1.23 µM)
19 | C[C@]12CC[C@H]3[C@@H](CC[C@@H]4C[C@@H](O)CC[C@@]43C=O)[C@]13O[C@@H]3C[C@@H]2c1ccc(=O)oc1 | 0.075 µg/mL (≈ 0.188 µM) | 0.0089 µg/mL (≈ 0.0223 µM)
20 | COC(=O)C/C=C/C1=CO[C@]23CCC1[C@@]2(C)CC[C@H]1[C@H]3CC[C@@H]2C[C@@H](O)CC[C@@]21C | 45 µg/mL (≈ 109 µM) | 9.1 µg/mL (≈ 21.9 µM)
21 | COC(=O)C/C=C/C1=CO[C@]23CCC1[C@@]2(C)CC[C@H]1[C@H]3CC[C@@H]2C[C@@H](OC(C)=O)CC[C@@]21C | 41 µg/mL (≈ 89.8 µM) | 6.6 µg/mL (≈ 14.5 µM)
22 | C[C@]12CC[C@H](O)C[C@H]1CC[C@@H]1[C@@H]2CC[C@]2(C)[C@@H](c3ccc(=O)oc3)C[C@H](O)[C@]12Cl | 0.82 µg/mL (≈ 1.95 µM) | 0.07 µg/mL (≈ 0.166 µM)

Row | Structure (SMILES) | IC50 [1] | IC50 [2]
23 | C[C@]12CC[C@H](O)C[C@H]1CC[C@@H]1[C@@H]2CC[C@]2(C)[C@@H](c3ccc(=O)oc3)C[C@H](O)[C@]12O | 30 µg/mL (≈ 74.5 µM) | 35 µg/mL (≈ 86.9 µM)
24 | CC(=O)O[C@H]1CC[C@@]2(C)[C@H](CC[C@@H]3[C@@H]2CC[C@]2(C)[C@@H](c4ccc(=O)oc4)[C@H](O)[C@H]4O[C@]342)C1 | 7.5 µg/mL (≈ 16.9 µM) | 6.7 µg/mL (≈ 15.1 µM)
25 | C=C(C)C(=O)O[C@H]1CC[C@@]2(C)[C@H](CC[C@@H]3[C@@H]2CC[C@]2(C)[C@@H](c4ccc(=O)oc4)CC[C@]32O)C1 | 0.097 µg/mL (≈ 0.213 µM) | 0.059 µg/mL (≈ 0.13 µM)
26 | CC(=O)O[C@H]1CC[C@@]2(C)[C@H](CC[C@@H]3[C@@H]2CC[C@]2(C)[C@@H](c4ccc(=O)oc4)CC(=O)[C@]32O)C1 | 6.4 µg/mL (≈ 14.5 µM) | 0.077 µg/mL (≈ 0.174 µM)
27 | C[C@]12CCC(=O)C[C@H]1CC[C@@H]1[C@@H]2CC[C@]2(C)[C@@H](c3ccc(=O)oc3)C(=O)[C@H]3O[C@@]312 | 5.6 µg/mL (≈ 14.1 µM) | 0.85 µg/mL (≈ 2.14 µM)
28 | COC(=O)C/C=C/C1=CO[C@]23C[C@H](OC(C)=O)C1[C@@]2(C)CC[C@H]1[C@H]3CC[C@@H]2C[C@@H](OC(C)=O)CC[C@@]21C | 50 µg/mL (≈ 97.2 µM) | 49 µg/mL (≈ 95.2 µM)
29 | C[C@]12CCC(=O)C[C@H]1CC[C@@H]1[C@@H]2CC[C@]2(C)[C@@H](c3ccc(=O)oc3)CC(=O)[C@@H]12 | 10 µg/mL (≈ 26.1 µM) | 7 µg/mL (≈ 18.3 µM)
30 | CCOC(=O)C/C=C(\C=O)C1[C@@H](O)C(=O)[C@H]2[C@@H]3CC[C@@H]4C[C@@H](OC(C)=O)CC[C@]4(C)[C@H]3CC[C@]12C (stereo partly drawn) | 33 µg/mL (≈ 67.5 µM) | 22 µg/mL (≈ 45 µM)
31 | CC(=O)O[C@H]1CC[C@@]2(C)[C@H](CC[C@@H]3[C@@H]2CC[C@]2(C)[C@@H](c4ccc(=O)oc4)CC(=O)[C@@H]32)C1 | 1.8 µg/mL (≈ 4.22 µM) | 0.55 µg/mL (≈ 1.29 µM)
32 | C[C@]12CC[C@H](O)C[C@H]1CC[C@@H]1[C@@H]2CC[C@]2(C)[C@@H](c3ccc(=O)oc3)CC(=O)[C@@H]12 | 12 µg/mL (≈ 31.2 µM) | 8.2 µg/mL (≈ 21.3 µM)
33 | C[C@]12CC[C@@H](O)C[C@H]1CC[C@@H]1[C@@H]2CC[C@]2(C)[C@@H](c3ccc(=O)oc3)C[C@@H]3O[C@]312 | 6.4 µg/mL (≈ 16.6 µM) | 4.7 µg/mL (≈ 12.2 µM)
34 | C[C@]12CC[C@H](O)C[C@H]1CC[C@@H]1[C@@H]2CC[C@]2(C)[C@@H](c3ccc(=O)oc3)C[C@@H]3O[C@]312 | 26 µg/mL (≈ 67.6 µM) | 20 µg/mL (≈ 52 µM)
35 | C[C@]12CCC(=O)C=C1CCC1C2CC[C@]2(C)[C@@H](c3ccc(=O)oc3)CC[C@]12O (stereo partly drawn) | 0.82 µg/mL (≈ 2.14 µM) | 0.00019 µg/mL (≈ 0.000497 µM)
36 | C[C@]12CCC(=O)C[C@H]1CCC1C2CC[C@]2(C)[C@@H](c3ccc(=O)oc3)C[C@@H]3O[C@@]132 (stereo partly drawn) | 43 µg/mL (≈ 112 µM) | 8.7 µg/mL (≈ 22.7 µM)
37 | CC(=O)O[C@H]1CC[C@]2(C)C3CC[C@@]4(C)C(=C[C@H](OC(C)=O)[C@@H]4c4ccc(=O)oc4)C3CC[C@@H]2C1 (stereo partly drawn) | 7.3 µg/mL (≈ 15.6 µM) | 5 µg/mL (≈ 10.7 µM)
38 | CC(=O)O[C@@H]1CC[C@]2(C)C3CC[C@]4(C)[C@@H](c5ccc(=O)oc5)C[C@@H]5O[C@@]54C3CC[C@@H]2C1 (stereo partly drawn) | 43 µg/mL (≈ 101 µM) | 4.7 µg/mL (≈ 11 µM)
39 | C[C@]12CC[C@H](O)C[C@@]1(O)CCC1C2CC[C@]2(C)[C@@H](c3ccc(=O)oc3)C[C@@H]3O[C@@]132 (stereo partly drawn) | 0.49 µg/mL (≈ 1.22 µM) | 0.52 µg/mL (≈ 1.3 µM)
40 | CC(=O)O[C@H]1CC[C@]2(C)C3CC[C@]4(C)[C@@H](c5ccc(=O)oc5)[C@@H](O)[C@@H]5O[C@@]54C3CC[C@@H]2C1 (stereo partly drawn) | 1 µg/mL (≈ 2.26 µM) | 0.88 µg/mL (≈ 1.99 µM)
41 | CC(=O)O[C@H]1CC[C@]2(C)C3CC[C@]4(C)[C@@H](c5ccc(=O)oc5)C[C@@H]5O[C@@]54C3CC[C@@H]2C1 (stereo partly drawn) | 7.3 µg/mL (≈ 17.1 µM) | 5.9 µg/mL (≈ 13.8 µM)
42 | CC(=O)O[C@H]1CC[C@@]2(C)[C@H](CC[C@@H]3[C@@H]2CC[C@]2(C)[C@@H](c4ccc(=O)oc4)C[C@H]4O[C@]342)C1 | 0.95 µg/mL (≈ 2.23 µM) | 0.32 µg/mL (≈ 0.75 µM)
43 | C[C@]12CCC(=O)C[C@H]1CC[C@@H]1[C@@H]2CC[C@]2(C)[C@@H](c3ccc(=O)oc3)C[C@H]3O[C@]132 | 9.7 µg/mL (≈ 25.4 µM) | 5.8 µg/mL (≈ 15.2 µM)
44 | C[C@]12CC[C@H]3[C@@H](CC[C@@H]4C[C@@H](O)CC[C@@]43CO)[C@]13O[C@@H]3C[C@@H]2c1ccc(=O)oc1 | 8.2 µg/mL (≈ 20.5 µM) | 0.61 µg/mL (≈ 1.52 µM)

— ChEMBL document CHEMBL1135672, “QSAR evaluation of the Ch'an Su and related bufadienolides against the colchicine-resistant primary liver carcinoma cell line PLC/PRF/5(1)” (J Med Chem, 2002)
